Source: ChEMBL document CHEMBL2331121, “Design, synthesis, and pharmacological characterization of N- and O-substituted 5,6,7,8-tetrahydro-4H-isoxazolo[4,5-d]azepin-3-ol analogues: novel 5-HT(2A)/5-HT(2C) receptor agonists with pro-cognitive properties” (J Med Chem, 2013)
Each block holds one molecule with its values, some of them ahead of it. The source made the active and inactive calls. No cut-off for these calls is given here.

How the values were obtained:
[1] = target: T1, 5-hydroxytryptamine receptor 2C (Homo sapiens, UniProt P28335); assay: Agonist activity at human 5HT2C receptor expressed in HEK293 cells assessed as induction of intracellular calcium release measured for 90 secs by fluorescence assay; format: functional, cell-based
T1 sequence (P28335 whole entry): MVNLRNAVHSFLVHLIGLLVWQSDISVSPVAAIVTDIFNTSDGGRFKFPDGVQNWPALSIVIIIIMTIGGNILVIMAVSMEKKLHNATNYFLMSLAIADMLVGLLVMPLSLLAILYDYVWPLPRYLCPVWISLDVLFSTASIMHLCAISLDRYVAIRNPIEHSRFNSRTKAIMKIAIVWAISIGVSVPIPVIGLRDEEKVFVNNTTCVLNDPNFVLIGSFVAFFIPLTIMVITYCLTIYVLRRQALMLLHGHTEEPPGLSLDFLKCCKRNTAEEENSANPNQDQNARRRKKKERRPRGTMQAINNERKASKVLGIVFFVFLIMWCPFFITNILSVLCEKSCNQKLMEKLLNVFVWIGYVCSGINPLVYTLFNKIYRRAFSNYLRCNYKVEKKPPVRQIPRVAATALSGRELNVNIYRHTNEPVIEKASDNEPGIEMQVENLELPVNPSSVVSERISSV

[2] = target: T2, 5-hydroxytryptamine receptor 2A (Homo sapiens, UniProt P28223); assay: Agonist activity at human 5HT2A receptor expressed in HEK293 cells assessed as induction of intracellular calcium release measured for 90 secs by fluorescence assay; format: functional, cell-based
[3] = target: T3, 5-hydroxytryptamine receptor 2C (Homo sapiens) (UniProt P28335); assay: Antagonist activity at human 5HT2C receptor expressed in HEK293 cells assessed as inhibition of 5HT-induced intracellular calcium release at 1 mM measured for 90 secs by fluorescence assay; format: functional, cell-based
T3 sequence (whole entry): T1 sequence (P28335 whole entry)
Procedure, shortened: (§1)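 Fluo-4/Ca²⁺ read-out in stable h5-HT2A or h5-HT2C HEK293 cells (HBSS/HEPES/probenecid buffer, pH 7.4). Antagonist was added after the dye-loading wash, then cells were challenged with an EC₇₅−EC₈₅ concentration of 5-HT. Emission at 525 nm was monitored up to 90 s after agonist addition. Duplicate, repeated in independent experiments.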

[4] = target: T2, 5-hydroxytryptamine receptor 2A; assay: Agonist activity at human 5HT2A receptor expressed in HEK293 cells assessed as induction of intracellular calcium release at 1 mM measured for 90 secs by fluorescence assay; format: functional, cell-based
Procedure, shortened: (§2)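 Stable polyclonal h5-HT2A or h5-HT2C HEK293 cells plated on poly-D-lysine wells, loaded next day with Fluo-4/AM for 1 h at 37 °C. Buffer was HBSS with 20 mM HEPES, 1 mM CaCl₂, 1 mM MgCl₂, 2.5 mM probenecid, pH 7.4. Fluorescence read at 485/525 nm before and up to 90 s after agonist addition. Responses normalised to 5-HT on the same plate. Duplicate, 4−10 experiments.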

[5] = target: T3, 5-hydroxytryptamine receptor 2C (Homo sapiens); assay: Agonist activity at human 5HT2C receptor expressed in HEK293 cells assessed as induction of intracellular calcium release at 1 mM measured for 90 secs by fluorescence assay; format: functional, cell-based; procedure, shortened: as §2
[6] = target: T2, 5-hydroxytryptamine receptor 2A; assay: Antagonist activity at human 5HT2A receptor expressed in HEK293 cells assessed as inhibition of 5HT-induced intracellular calcium release at 1 mM measured for 90 secs by fluorescence assay; format: functional, cell-based; procedure, shortened: as §1
[7] = target: T2, 5-hydroxytryptamine receptor 2A; assay: Agonist activity at human 5HT2A receptor expressed in HEK293 cells assessed as accumulation of IP1 incubated for 1 hr at 37 degC followed by 15 mins at RT by TR-FRET assay; format: functional, cell-based
[8] = target: T2, 5-hydroxytryptamine receptor 2A; assay: Agonist activity at human 5HT2A receptor expressed in HEK293 cells assessed as induction of intracellular calcium release by fluorescence assay relative to 5HT; format: functional, cell-based
Procedure, shortened: (§3)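 Stable polyclonal 5-HT2A or 5-HT2C HEK293 cells seeded on poly-D-lysine plates (6 × 10⁴ cells/well). Next day loaded with Fluo-4/AM for 1 h at 37 °C in HBSS/20 mM HEPES/1 mM CaCl₂/1 mM MgCl₂/2.5 mM probenecid, pH 7.4. Fluorescence (485 ex/525 em) recorded before and up to 90 s after agonist. Response relative to 5-HT on the same plate. Duplicate, at least three times.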

[9] = target: T2, 5-hydroxytryptamine receptor 2A; assay: biochemical; format: cell-based, tsA201
[10] = target: T3, 5-hydroxytryptamine receptor 2C (Homo sapiens); assay: Agonist activity at human 5HT2C receptor expressed in HEK293 cells assessed as accumulation of IP1 incubated for 1 hr at 37 degC followed by 15 mins at RT by TR-FRET assay relative to 5HT; format: functional, cell-based
Procedure, shortened: (§4)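 Polyclonal HEK293 lines stably expressing human 5-HT2A (variant 1) or 5-HT2C (INI isoform), detached and suspended at 1 × 10⁷ cells/mL in HBSS with 20 mM HEPES, 1 mM CaCl₂, 1 mM MgCl₂, pH 7.4. Ligands in buffer with 40 mM LiCl. Incubated 1 h at 37 °C, then 15 min RT. IP1 read by HTRF 665/615 ratio. Triplicate, at least four times.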

[11] = target: T2, 5-hydroxytryptamine receptor 2A; assay: Agonist activity at human 5HT2A receptor expressed in HEK293 cells assessed as accumulation of IP1 incubated for 1 hr at 37 degC followed by 15 mins at RT by TR-FRET assay relative to 5HT; format: functional, cell-based; procedure, shortened: as §4
[12] = target: T1, 5-hydroxytryptamine receptor 2C; assay: Agonist activity at human 5HT2C receptor expressed in HEK293 cells assessed as accumulation of IP1 incubated for 1 hr at 37 degC followed by 15 mins at RT by TR-FRET assay; format: functional, cell-based
[13] = target: T1, 5-hydroxytryptamine receptor 2C; assay: Displacement of [3H]mesulergine from human 5HT2C receptor expressed in tsA201 cell membranes after 1 hr by scintillation counting analysis
[14] = target: T3, 5-hydroxytryptamine receptor 2C (Homo sapiens); assay: Agonist activity at human 5HT2C receptor expressed in HEK293 cells assessed as induction of intracellular calcium release by fluorescence assay relative to 5HT; format: functional, cell-based; procedure, shortened: as §3
[15] = target: T2, 5-hydroxytryptamine receptor 2A; assay: Agonist activity at human 5HT2A receptor expressed in HEK293 cells assessed as induction of intracellular calcium release up to 1000 uM measured up to 90 secs by fluorescence assay; format: functional, cell-based; procedure, shortened: as §3
[16] = target: T4, 5-hydroxytryptamine receptor 2C (Rattus norvegicus) (UniProt P08909); assay: Displacement of [125I]-N-(p-I-Bn)-THAZ from 5HT2C in rat cerebral cortex membrane at 300 uM after 1 hr by scintillation counting analysis; format: cell membranes
T4 sequence (whole entry): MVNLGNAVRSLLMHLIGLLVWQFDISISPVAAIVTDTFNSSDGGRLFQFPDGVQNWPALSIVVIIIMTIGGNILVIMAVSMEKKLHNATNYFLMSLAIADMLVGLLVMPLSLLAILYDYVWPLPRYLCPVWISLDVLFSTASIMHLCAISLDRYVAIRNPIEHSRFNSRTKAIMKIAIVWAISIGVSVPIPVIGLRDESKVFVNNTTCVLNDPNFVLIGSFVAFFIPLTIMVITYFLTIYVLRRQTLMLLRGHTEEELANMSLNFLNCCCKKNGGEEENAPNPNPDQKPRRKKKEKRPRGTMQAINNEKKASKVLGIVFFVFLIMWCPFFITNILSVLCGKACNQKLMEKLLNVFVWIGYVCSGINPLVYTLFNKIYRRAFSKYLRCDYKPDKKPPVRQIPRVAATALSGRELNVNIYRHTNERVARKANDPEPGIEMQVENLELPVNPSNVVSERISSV

[17] = target: T4, 5-hydroxytryptamine receptor 2C (Rattus norvegicus); assay: Displacement of [125I]-N-(p-I-Bn)-THAZ from 5HT2C in rat cerebral cortex membrane up to 50 uM after 1 hr by scintillation counting analysis; format: cell membranes
[18] = target: T4, 5-hydroxytryptamine receptor 2C (Rattus norvegicus); assay: Displacement of [125I]-N-(p-I-Bn)-THAZ from 5HT2C receptor in rat midbrain membrane after 1 hr by scintillation counting analysis; format: cell membranes
[19] = target: T4, 5-hydroxytryptamine receptor 2C (Rattus norvegicus); assay: Displacement of [125I]-N-(p-I-Bn)-THAZ from 5HT2C receptor in rat hippocampal membrane after 1 hr by scintillation counting analysis; format: cell membranes; conditions: Hippocampus
[20] = target: T4, 5-hydroxytryptamine receptor 2C (Rattus norvegicus); assay: Displacement of [125I]-N-(p-I-Bn)-THAZ from 5HT2C receptor in rat cerebellum membrane after 1 hr by scintillation counting analysis; format: cell membranes

T2 sequence (P28223 whole entry): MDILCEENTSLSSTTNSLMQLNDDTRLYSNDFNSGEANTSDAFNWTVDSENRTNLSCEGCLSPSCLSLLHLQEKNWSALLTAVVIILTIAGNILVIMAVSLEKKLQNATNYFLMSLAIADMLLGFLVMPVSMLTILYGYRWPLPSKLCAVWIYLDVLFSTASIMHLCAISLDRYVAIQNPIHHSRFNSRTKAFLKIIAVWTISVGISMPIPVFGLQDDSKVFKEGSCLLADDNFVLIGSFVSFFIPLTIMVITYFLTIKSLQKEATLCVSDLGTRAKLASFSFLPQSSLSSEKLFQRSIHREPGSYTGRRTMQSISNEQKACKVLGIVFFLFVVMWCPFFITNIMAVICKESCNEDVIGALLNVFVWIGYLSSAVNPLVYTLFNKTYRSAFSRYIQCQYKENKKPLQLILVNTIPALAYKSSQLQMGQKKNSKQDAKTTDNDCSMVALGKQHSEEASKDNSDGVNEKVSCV

Structure (SMILES): O=c1c2c(on1Cc1ccccc1)CCCNC2
EC50 ([1]; hek293, read-out: EC50): > 1000 µM
EC50 ([1]; read-out: pEC50 (converted)): > 1000 µM
EC50 ([2]; hek293, read-out: EC50): > 1000 µM
EC50 ([2]; read-out: pEC50 (converted)): > 1000 µM
Activity [3]: inactive
Activity [4]: inactive
Activity [5]: inactive
Activity [6]: inactive

Structure (SMILES): Clc1cncc(N2CCNCC2)n1 [MK-212]
EC50 [7]: 1.2 µM
EC50 ([1]; read-out: EC50): 0.028 µM
Emax [8]: 97%
EC50 ([2]; read-out: EC50): 0.42 µM
Ki ([9]; read-out: Ki): 21 µM
Emax [10]: 93%
Emax [11]: 101%
EC50 [12]: 0.16 µM
Ki [13]: 3.4 µM
Emax [14]: 93%

Structure (SMILES): CCOc1noc2c1CCN(C)CC2
EC50 ([1]; hek293, read-out: EC50): > 1000 µM
EC50 ([1]; read-out: pEC50 (converted)): > 1000 µM
EC50 ([2]; hek293, read-out: EC50): > 1000 µM
EC50 ([2]; read-out: pEC50 (converted)): > 1000 µM
Ki ([9]; read-out: Ki): > 300 µM
Ki ([9]; read-out: pKi (converted)): > 316 µM
Activity [3]: inactive
Activity [4]: inactive
Activity [5]: inactive
Ki [13]: > 300 µM
Activity [6]: inactive

Structure (SMILES): Cn1c2c(c3ccccc31)CCNCC2 [PNU-22394]
EC50 [7]: 0.21 µM
EC50 ([1]; read-out: EC50): 0.0077 µM
Emax [8]: 102%
EC50 ([2]; read-out: EC50): 0.023 µM
Emax [10]: 97%
Emax [11]: 98%
EC50 [12]: 0.12 µM
Emax [14]: 101%

EC50 ([1]; read-out: EC50): 12 µM
Ki ([9]; read-out: Ki): 300 µM
Ki [13]: 300 µM
Emax [14]: 80%
Activity [15]: Active
Structure (SMILES): COc1noc2c1CCNCC2

Structure (SMILES): O=C1Nc2cc(Cl)c(Cl)cc2N2CCNCC12 (configuration not stated)
EC50 ([1]; read-out: EC50): 0.0073 µM
Emax [8]: 110%
EC50 ([2]; read-out: EC50): 0.012 µM
Emax [14]: 95%

Activity [16]: inactive
Structure (SMILES): CC(=O)OCC[N+](C)(C)C

Activity [16]: inactive
Structure (SMILES): NCCCC(=O)O

Activity [16]: inactive
Structure (SMILES): NC[C@H](O)c1ccc(O)c(O)c1

Activity [17]: inactive
Activity [18]: inactive
Activity [19]: inactive
Activity [20]: inactive
Structure (SMILES): CN1CCN2c3ccccc3Cc3ccccc3C2C1 (configuration not stated)

Structure (SMILES): O=c1c2c(on1Cc1ccccc1)CCNC2
EC50 ([1]; hek293, read-out: EC50): > 1000 µM
EC50 ([1]; read-out: pEC50 (converted)): > 1000 µM
EC50 ([2]; hek293, read-out: EC50): > 1000 µM
EC50 ([2]; read-out: pEC50 (converted)): > 1000 µM
Activity [3]: inactive
Activity [4]: inactive
Activity [5]: inactive
Activity [6]: inactive

Structure (SMILES): CCn1oc2c(c1=O)CNCC2
EC50 ([1]; hek293, read-out: EC50): > 1000 µM
EC50 ([1]; read-out: pEC50 (converted)): > 1000 µM
EC50 ([2]; hek293, read-out: EC50): > 1000 µM
EC50 ([2]; read-out: pEC50 (converted)): > 1000 µM
Activity [3]: inactive
Activity [4]: inactive
Activity [5]: inactive
Activity [6]: inactive

Structure (SMILES): CCOc1noc2c1CCNC2
EC50 ([1]; hek293, read-out: EC50): > 1000 µM
EC50 ([1]; read-out: pEC50 (converted)): > 1000 µM
EC50 ([2]; hek293, read-out: EC50): > 1000 µM
EC50 ([2]; read-out: pEC50 (converted)): > 1000 µM
Activity [3]: inactive
Activity [4]: inactive
Activity [5]: inactive
Activity [6]: inactive
